Like-named read-outs stand apart in the source and are kept apart here. Blank lines part the entries; values can stand above or below the compound they belong to.
Legend:
[1] = Plasma protein binding; type: in vitro ADME
[2] = biological target: T1, TSPO (Rattus norvegicus, UniProt P16257); test: Radioligand displacement of [3H]PK11195 in C6 glioma cell lysate; type: binding; conditions: for TSPO binding affinity, fold greater than 1 (DPA-714): relative to 1 (DPA-714); for TSPO binding affinity, fold greater than 2 (VUIIS1008): relative to 2
[3] = biological target: mitochondrial TSPO (mTSPO) (Mus musculus, UniProt P50637); test: 2D 1H-15N HSQC NMR titration of TSPO with ligands; type: binding; conditions: 5.0 mM ligand, 0.2 mM TSPO in DPC
How it was run: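 15N-labeled mitochondrial TSPO was expressed in E. coli BL21(DE3) in M9 minimal medium, then solubilized and purified in DPC detergent. 2D 1H-15N HSQC spectra were recorded with and without ligand (5.0 mM) on an 800-MHz spectrometer at 42 °C. Samples held 0.2 mM TSPO in ~2 % (w/v) DPC, 25 mM MES pH 6.0 and 100 mM NaCl.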

[4] = biological target: T1, TSPO; conditions: ref [18], [19], cited from earlier work
[5] = biological target: C6-2B mitochondria (rat glioma); conditions: C6-2B mitochondria (rat glioma) with [3H]PK11195; ref [28]; cited from earlier work
[6] = biological target: T1, TSPO; conditions: n = 5, prior study, ref [18], [19], cited from earlier work

- unbound fraction compared with DPA-714 [1]: lower unbound fraction than DPA-714
- IC50 [2]: 0.0144 nM
- Ki [2]: 7.04 pM
- TSPO binding affinity, fold greater than 1 (DPA-714) [2]: 500 fold
- TSPO binding affinity, fold greater than 1 (DPA-714) ([2]; listed as VUIIS1009A): approximately 500 fold
- TSPO binding affinity, fold greater than 2 (VUIIS1008) [2]: 20 fold
Compound: CCc1cc(C)nc2c(CC(=O)N(CC)CC)c(-c3ccc(OCCF)cc3)nn12 [3A, N,N-diethyl-2-(7-ethyl-2-(4-(2-fluoroethoxy)-phenyl)-5-methylpyrazolo[1,5-a]pyrimidin-3-yl)acetamide]

- unbound fraction compared with DPA-714 [1]: lower unbound fraction than DPA-714
- unbound fraction, difference compared with 3A [1]: 0.54%
- IC50 [2]: 0.0194 nM
- Ki [2]: 9.47 pM
- TSPO binding affinity, fold greater than 1 (DPA-714) [2]: 500 fold
- TSPO binding affinity, fold greater than 1 (DPA-714) ([2]; listed as VUIIS1009B): approximately 500 fold
- TSPO binding affinity, fold greater than 2 (VUIIS1008) [2]: 20 fold
Compound: CCc1cc(C)n2nc(-c3ccc(OCCF)cc3)c(CC(=O)N(CC)CC)c2n1 [3B, N,N-diethyl-2-(5-ethyl-2-(4-(2-fluoroethoxy)phenyl)-7-methylpyrazolo[1,5-a]pyrimidin-3-yl)acetamide]
- saturation of ligand-bound state of TSPO (HSQC) [3]: completely saturated the ligand-bound state

Compound: CCc1cc(CC)n2nc(-c3ccc(OCCF)cc3)c(CC(=O)N(CC)CC)c2n1 [VUIIS1008]
- IC50 ([4]; previously reported): 0.3 nM

Compound: CCC(C)N(C)C(=O)c1cc2ccccc2c(-c2ccccc2Cl)n1 (stereo not shown) [[^3H]PK11195]
- Kd [5]: 5.73 ± 2.38 nM

Compound: CCc1cc(CC)n2nc(-c3ccc(OCC[18F])cc3)c(CC(=O)N(CC)CC)c2n1 [[^18F]VUIIS1008, 2-(5,7-diethyl-2-(4-(2-[(18)F]fluoroethoxy)phenyl)pyrazolo[1,5-a]pyrimidin-3-yl)-N,N-diethylacetamide]
- VT (total distribution volume from kinetic parameters) ([6]; brain): 4.210 ± 1.612
- k1 ([6]; brain): 0.881 ±0.392
- k1/k2 ([6]; brain): 0.855 ± 0.325
- k2 ([6]; brain): 2.078 ± 1.666
- k3 ([6]; brain): 0.172 ± 0.070
- k3/k4 (binding potential, BPND) ([6]; brain): 4.435 ± 1.387
- k4 ([6]; brain): 0.037 ± 0.004
- VT (total distribution volume from kinetic parameters) ([6]; tumor): 25.224 ± 10.035
- k1 ([6]; tumor): 0.709 ± 0.306
- k1/k2 ([6]; tumor): 1.902 ± 0.816
- k2 ([6]; tumor): 0.442 ± 0.101
- k3 ([6]; tumor): 0.113 ±0.013
- k3/k4 (binding potential, BPND) ([6]; tumor): 12.634 ± 1.406
- k4 ([6]; tumor): 0.009 ± 0.002
- enhancement in TSPO affinity compared to 1 ([4]; prior studies): 36 fold
